In ChEMBL document CHEMBL4699588, “Structure-Activity Relationships of Noncovalent Immunoproteasome β5i-Selective Dipeptides” (J Med Chem, 2020):
Blank lines part the entries; values can stand above or below the compound they belong to. Calls of active or inactive are those of the source. The rule behind the calls is not given here.

Key:
[1] = molecular target: Procathepsin L (Homo sapiens) (UniProt P07711); assay: Inhibition of cathepsin L (unknown origin) at 11.1 to 100 uM; details: dose 11.1-100 µM
[2] = Inhibition of anti-CD3 antibody-stimulated T cell proliferation in human PBMCs; format: functional, tissue-based; details: PBMC
[3] = molecular target: proteasome subunit beta type-7, β2c, PSMB7 (Homo sapiens) (UniProt Q99436); assay: Inhibition of human 20S constitutive proteasome beta 2 at 33.3 uM relative to control
Homo sapiens [4] = species: Homo sapiens; assay: Inhibition of alpha-chymotrypsin (unknown origin) at 11.1 to 100 uM; details: dose 11.1-100 µM
[5] = molecular target: T1, Proteasome subunit beta type-10 (Homo sapiens) (UniProt P40306); assay: Inhibition of human 20S immunoproteasome beta 2 at 33.3 uM relative to control
T1 sequence (whole entry): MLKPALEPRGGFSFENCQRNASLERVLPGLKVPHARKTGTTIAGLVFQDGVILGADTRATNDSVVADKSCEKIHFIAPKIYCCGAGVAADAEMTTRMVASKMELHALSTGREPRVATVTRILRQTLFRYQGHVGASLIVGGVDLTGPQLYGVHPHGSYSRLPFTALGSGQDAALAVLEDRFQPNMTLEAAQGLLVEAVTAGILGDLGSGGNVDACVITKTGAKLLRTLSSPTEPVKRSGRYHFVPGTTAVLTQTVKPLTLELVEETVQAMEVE

[6] = molecular target: proteasome subunit beta type-6, β1c, PSMB6 (Homo sapiens) (UniProt P28072); assay: Inhibition of human 20S constitutive proteasome beta 1 at 33.3 uM relative to control
[7] = molecular target: T2, Proteasome subunit beta type-9 (Homo sapiens) (UniProt P28065); assay: Inhibition of human 20S immunoproteasome beta 1 at 33.3 uM relative to control
T2 sequence (whole entry): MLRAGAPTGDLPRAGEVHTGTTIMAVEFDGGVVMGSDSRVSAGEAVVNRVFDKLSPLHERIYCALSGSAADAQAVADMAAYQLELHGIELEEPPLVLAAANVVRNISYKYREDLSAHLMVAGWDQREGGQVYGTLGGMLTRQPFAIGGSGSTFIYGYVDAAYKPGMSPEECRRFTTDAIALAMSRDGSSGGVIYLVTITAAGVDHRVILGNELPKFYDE

Trypsin (Homo sapiens) = Trypsin (Homo sapiens) (UniProt P07477+P07478+P35030); assay: Inhibition of trypsin (unknown origin) at 11.1 to 100 uM; details: dose 11.1-100 µM
[8] = molecular target: T3, Proteasome Macropain subunit MB1 (Homo sapiens, UniProt P28074); assay: Inhibition of human constitutive 20S proteasome beta 5 chymotrypsin-like activity
T3 sequence (P28074 whole entry): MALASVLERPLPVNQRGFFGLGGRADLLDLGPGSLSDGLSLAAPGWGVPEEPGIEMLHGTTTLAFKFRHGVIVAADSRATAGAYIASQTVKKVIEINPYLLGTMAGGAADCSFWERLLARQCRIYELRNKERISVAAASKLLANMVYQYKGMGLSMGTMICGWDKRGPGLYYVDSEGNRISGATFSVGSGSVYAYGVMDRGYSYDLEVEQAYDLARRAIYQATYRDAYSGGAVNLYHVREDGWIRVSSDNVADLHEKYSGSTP
Method in brief: (§1)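 Purified human proteasomes were used in a 96-well format assay: immunoproteasome i-20S from PBMC and constitutive c-20S from red blood cells. The readout was fluorogenic AMC peptide substrate cleavage on a plate reader, and IC50 values were determined from it.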

[9] = molecular target: T4, Proteasome subunit beta type-8 (Homo sapiens, UniProt P28062); assay: Inhibition of human 20S immunoproteasome beta 5 chymotrypsin-like activity
T4 sequence (P28062 whole entry): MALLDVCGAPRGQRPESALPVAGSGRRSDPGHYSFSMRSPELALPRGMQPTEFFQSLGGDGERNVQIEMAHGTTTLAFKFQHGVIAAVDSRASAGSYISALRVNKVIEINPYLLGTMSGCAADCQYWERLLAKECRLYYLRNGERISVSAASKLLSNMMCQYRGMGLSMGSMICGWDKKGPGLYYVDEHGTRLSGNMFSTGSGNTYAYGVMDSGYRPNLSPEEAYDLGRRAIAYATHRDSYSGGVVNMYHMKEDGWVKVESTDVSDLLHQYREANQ
Method in brief: as §1

Homo sapiens [10] = species: Homo sapiens; assay: Selectivity index, ratio of IC50 for inhibition of human constitutive 20S proteasome beta 5 chymotrypsin-like activity to IC50 for inhibition of human 20S immunoproteasome beta 5 chymotrypsin-like activity
[11] = molecular target: T4, Proteasome subunit beta type-8; assay: Inhibition of human 20S immunoproteasome beta 5 chymotrypsin-like activity in human KARPAS-1106P cells incubated for 2 hrs by proteasome-Glo assay; format: cell-based

proteasome subunit beta type-6, β1c, PSMB6 (Homo sapiens), sequence (P28072 whole entry, looked up): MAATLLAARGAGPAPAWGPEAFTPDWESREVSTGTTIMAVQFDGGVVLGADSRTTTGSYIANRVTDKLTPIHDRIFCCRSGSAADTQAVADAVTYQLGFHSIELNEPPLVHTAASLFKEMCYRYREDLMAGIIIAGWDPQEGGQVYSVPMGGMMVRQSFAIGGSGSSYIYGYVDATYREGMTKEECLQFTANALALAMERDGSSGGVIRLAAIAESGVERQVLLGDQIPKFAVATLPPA
Procathepsin L (Homo sapiens), sequence (P07711 114-333 limits assumed): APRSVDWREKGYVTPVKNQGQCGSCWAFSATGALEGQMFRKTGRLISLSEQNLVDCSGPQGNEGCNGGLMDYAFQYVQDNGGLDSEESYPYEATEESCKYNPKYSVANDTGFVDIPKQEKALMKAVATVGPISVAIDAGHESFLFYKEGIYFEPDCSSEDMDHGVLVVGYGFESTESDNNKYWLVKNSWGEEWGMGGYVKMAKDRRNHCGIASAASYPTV
proteasome subunit beta type-7, β2c, PSMB7 (Homo sapiens), sequence (Q99436 whole entry, looked up): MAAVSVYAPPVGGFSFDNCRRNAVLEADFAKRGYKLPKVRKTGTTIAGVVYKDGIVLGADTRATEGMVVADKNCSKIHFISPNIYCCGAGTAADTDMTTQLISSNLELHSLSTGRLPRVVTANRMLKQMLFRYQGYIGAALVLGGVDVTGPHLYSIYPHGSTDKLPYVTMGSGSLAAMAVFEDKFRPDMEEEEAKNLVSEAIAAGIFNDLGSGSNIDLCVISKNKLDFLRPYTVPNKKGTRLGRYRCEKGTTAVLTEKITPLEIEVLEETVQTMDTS

inhibition [1]: inactive
inhibition [3]: < 50%
inhibition (Homo sapiens [4]): inactive
inhibition [5]: < 50%
inhibition [6]: < 50%
inhibition [7]: < 50%
inhibition (Trypsin (Homo sapiens)): inactive
SMILES: Cc1cc(C(=O)N[C@@H](CCC(=O)NC(C)(C)C)C(=O)N[C@@H](C)C(=O)NCc2ccc(F)c3ccccc23)no1
EC50 [2]: 73 nM

IC50 [8]: 59 µM
IC50 [9]: 2620 nM
Ratio IC50 (Homo sapiens [10]): 23
SMILES: C[C@H](NC(=O)[C@H](CC(=O)NOC(C)(C)C)NC(=O)CCc1ccccc1)C(=O)NCc1ccnc2ccccc12

IC50 [8]: > 100 µM
IC50 [9]: 21700 nM
Ratio IC50 (Homo sapiens [10]): > 5
SMILES: COC[C@H](NC(=O)CCc1ccccc1)C(=O)N[C@@H](C)C(=O)NCc1cccc2ccccc12

IC50 [8]: 0.101 µM
IC50 [9]: 14.4 nM
Ratio IC50 (Homo sapiens [10]): 7
SMILES: COC[C@H](NC(=O)[C@H](CC(=O)NOC(C)(C)C)NC(=O)CCc1ccccc1)C(=O)NCc1cccc(OC)c1

inhibition [1]: inactive
inhibition [3]: < 50%
inhibition (Homo sapiens [4]): inactive
inhibition [5]: < 50%
IC50 [9]: 1.6 nM
inhibition [6]: < 50%
IC50 [11]: 39 nM
inhibition [7]: < 50%
inhibition (Trypsin (Homo sapiens)): inactive
SMILES: C[C@H](NC(=O)[C@H](CCC(=O)NC(C)(C)C)NC(=O)CCc1ccccc1)C(=O)NCc1ccc(F)c2ccccc12
EC50 [2]: 44 nM

IC50 [8]: > 100 µM
Ratio IC50 (Homo sapiens [10]): > 7
SMILES: COC[C@H](NC(=O)[C@H](CC(=O)N1CCC1)NC(=O)CCc1ccccc1)C(=O)NCc1cccc2ccccc12

inhibition [1]: Active
inhibition [3]: < 50%
inhibition (Homo sapiens [4]): Active
inhibition [5]: < 50%
inhibition [6]: < 50%
inhibition [7]: < 50%
inhibition (Trypsin (Homo sapiens)): inactive
SMILES: C[C@H](NC(=O)[C@H](CC(=O)NC(C)(C)C)NC(=O)C(=O)c1c[nH]c2ccccc12)C(=O)NCc1cccc2ccccc12
EC50 [2]: 21 nM

Ratio IC50 (Homo sapiens [10]): 274
SMILES: COC[C@H](NC(=O)[C@H](CC(=O)NC(C)(C)C)NC(=O)c1cc(C)on1)C(=O)NCc1cccc2ccccc12

inhibition [1]: inactive
inhibition [3]: < 50%
inhibition (Homo sapiens [4]): inactive
inhibition [5]: < 50%
inhibition [6]: < 50%
inhibition [7]: < 50%
inhibition (Trypsin (Homo sapiens)): inactive
SMILES: COC[C@H](NC(=O)[C@H](CCC(=O)NC(C)(C)C)NS(=O)(=O)c1ccc(C)cc1)C(=O)NCc1ccc(F)c2ccccc12
EC50 [2]: 18 nM

IC50 [8]: 27.2 µM
IC50 [9]: 501 nM
Ratio IC50 (Homo sapiens [10]): 54
SMILES: COC[C@H](NC(=O)[C@H](CC(=O)NOC(C)(C)C)NC(=O)CCc1ccccc1)C(=O)NCc1cccc2c1NCCC2

IC50 [8]: > 100 µM
Ratio IC50 (Homo sapiens [10]): > 2.8
SMILES: NC(=O)C[C@H](NC(=O)CCc1ccccc1)C(=O)N[C@@H](Cc1ccc(F)cc1)C(=O)NCc1cccc2ccccc12

inhibition [1]: inactive
inhibition [3]: < 50%
inhibition (Homo sapiens [4]): inactive
inhibition [5]: < 50%
inhibition [6]: < 50%
inhibition [7]: < 50%
inhibition (Trypsin (Homo sapiens)): inactive
SMILES: Cc1ccc(S(=O)(=O)N[C@@H](CCC(=O)NC(C)(C)C)C(=O)N[C@@H](C)C(=O)NCc2ccc(F)c3ccccc23)cc1
EC50 [2]: 39 nM

Ratio IC50 (Homo sapiens [10]): 28
SMILES: COC[C@H](NC(=O)[C@H](CC(=O)N1CCCC1)NC(=O)CCc1ccccc1)C(=O)NCc1cccc2ccccc12

inhibition [1]: inactive
inhibition [3]: < 50%
inhibition (Homo sapiens [4]): inactive
inhibition [5]: < 50%
inhibition [6]: < 50%
inhibition [7]: < 50%
inhibition (Trypsin (Homo sapiens)): inactive
SMILES: COC[C@H](NC(=O)[C@H](CC(=O)NC(C)(C)C)NS(=O)(=O)c1ccc(C)cc1)C(=O)NCc1ccc(F)c2ccccc12
EC50 [2]: 73 nM

IC50 [8]: > 100 µM
Ratio IC50 (Homo sapiens [10]): > 9
SMILES: COC[C@H](NC(=O)[C@H](CC(=O)N(C)C)NC(=O)CCc1ccccc1)C(=O)NCc1cccc2ccccc12

Ratio IC50 (Homo sapiens [10]): 8
SMILES: CCN(CC)C(=O)C[C@H](NC(=O)CCc1ccccc1)C(=O)N[C@@H](COC)C(=O)NCc1cccc2ccccc12

IC50 [8]: 0.98 µM
IC50 [9]: 479 nM
Ratio IC50 (Homo sapiens [10]): 2
SMILES: COC[C@H](NC(=O)[C@H](CC(=O)NOC(C)(C)C)NC(=O)CCc1ccccc1)C(=O)NCc1cccc(OC)c1OC

Ratio IC50 (Homo sapiens [10]): 71
SMILES: COC[C@H](NC(=O)[C@H](CC(=O)NC(C)(C)C)NC(=O)CCc1ccccc1)C(=O)NCc1cccc2ccccc12

IC50 [8]: 1.04 µM
IC50 [9]: 83.7 nM
Ratio IC50 (Homo sapiens [10]): 12
SMILES: COC[C@H](NC(=O)[C@H](CC(=O)NOC(C)(C)C)NC(=O)CCc1ccccc1)C(=O)NCc1cccc2cccnc12

IC50 [8]: 12.7 µM
IC50 [9]: 1160 nM
Ratio IC50 (Homo sapiens [10]): 11
SMILES: C[C@H](NC(=O)[C@H](CC(=O)NOC(C)(C)C)NC(=O)CCc1ccccc1)C(=O)NCc1cccc2ncccc12

IC50 [8]: 0.17 µM
IC50 [9]: 28.4 nM
Ratio IC50 (Homo sapiens [10]): 6
SMILES: C[C@H](NC(=O)[C@H](CC(=O)NOC(C)(C)C)NC(=O)CCc1ccccc1)C(=O)NCc1cccc2[nH]ccc12

Ratio IC50 (Homo sapiens [10]): 58
SMILES: COC[C@H](NC(=O)[C@H](CC(=O)N1CCCCC1)NC(=O)CCc1ccccc1)C(=O)NCc1cccc2ccccc12
